Yeast eIF2B: modulators of yeast eIF2B activity. S. cerevisiae eIF2B-epsilon R284H, GCN4-lacZ luminescence. inhibition, % at 25 µM (by protocol). 27,000 compounds, 0.91% hits. AID 688;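 active means mutant luminescence inhibited past about 50% while wild type luminescence and mutant growth stay under set limits, limit read from the data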
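System: Yeast eIF2B-epsilon R284H mutant carrying GCN4–beta-galactosidase fusion | Read-out basis: Percent inhibition, luminescence and growth | Compound: 25 µM single dose | Times: 16 h at 30 °C exposure | Measured by: Luminescence and A595 | Buffer or medium: YPD medium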
* marks the source's active call; other numbers are inactive results. Only a selection was taken, and hits are over-represented in it overall.

SMILES	Yeast eIF2B
CCN1C(=O)c2ccccc2Sc2ccc(C(=O)N3CCC4(CC3)OCCO4)cc21	27
O=P(OCC(F)(F)C(F)F)(N1CCOCC1)N1CCOCC1	17
COCCn1c(-c2ccccc2)cc(C(=O)O)c1C	51*
ON1C2CCCCC2N(O)C1c1ccccc1 (centres undefined)	24
O=C(CCN1C(=O)COc2ccccc21)N1CCC2(CC1)OCCO2	14
CN1C(=O)c2ccccc2Sc2ccc(C(=O)N3CCC4(CC3)OCCO4)cc21	63*
CCC(CC)C(=O)NC1CCSC1=O (centres undefined)	20
COC(=O)C(O)(c1ccc(N(C)C(=O)OC(C)C)cc1)C(F)(F)F (centres undefined)	6
CC12CN3CCN(C1)CC(C)(C3)C2=NO	22
CC(=NCCN1CCCCC1)c1c(O)n(-c2ccc(Cl)cc2)c(=O)[nH]c1=O	1
CN(C)P(=O)(C(Cl)=C(N1CCCCC1)N1CCCCC1)N(C)C	58*
O=C(c1ccc2c(=O)n(Cc3ccc4c(c3)OCO4)c(=S)[nH]c2c1)N1CCC2(CC1)OCCO2	-5
Cc1cccc(C)c1NC(=O)CN(C)CC(=O)Nc1ccc(C#N)c(Cl)c1	10
C[N+]12CCC(CC1)C(C#N)(N1CCOCC1)C2 (centres undefined)	-26
COP(=O)(OC)C1(Nc2ccc(C)cc2)CCCCC1	24
